Activity calls are given as the source filed them. The rule behind the calls is not given here.
Experiments:
Plasmodium falciparum = assay: Antiplasmodial activity against chloroquine and pyrimethamine-resistant Plasmodium falciparum K1 […] by reporter dye assay; format: functional, organism-based
[1] = test system: Trypanosoma brucei rhodesiense; assay: Trypanocidal activity against Trypanosoma brucei rhodesiense STIB 900 […] by reporter dye assay; format: functional, organism-based
Leishmania donovani = assay: Antileishmanial activity against Leishmania donovani MHOMET-67/L82 amastigotes infected in mouse macrophage by reporter dye assay; format: functional, organism-based
Trypanosoma cruzi = assay: Trypanocidal activity against Trypanosoma cruzi Tulahuen C4 trypomastigotes infected in mouse macrophage by reporter dye assay; format: functional, organism-based
Leishmania mexicana = assay: Antiprotozoal activity against axenic Leishmania mexicana amastigotes by alamar blue fluorescent dye assay; format: functional, organism-based
[2] = test system: Trypanosoma brucei brucei; assay: Trypanocidal activity against Trypanosoma brucei brucei s427 by alamar blue fluorescent dye assay; format: functional; conditions: read-out: ED50 (the source's name)
[3] = test system: Trypanosoma brucei brucei; assay: Inhibition of Trypanosoma brucei brucei 427 P1 transporter-mediated [3H]adenosine uptake by fluid scintillation counting in presence of 100 uM adenine
[4] = test system: Trypanosoma brucei brucei; assay: Trypanostatic activity against Trypanosoma brucei brucei s427 by alamar blue fluorescent dye assay; format: functional; conditions: read-out: ED50 (the source's name)
Leishmania major [5] = assay: Leishmanistatic activity against Leishmania major promastigotes by alamar blue fluorescent dye assay; format: functional; conditions: read-out: ED50 (the source's name)
Leishmania major [6] = assay: Leishmanicidal activity against Leishmania major promastigotes by alamar blue fluorescent dye assay; format: functional; conditions: read-out: ED50 (the source's name)
L6 = assay: Cytotoxicity against rat L6 cells; format: cell-based
[7] = Cytotoxicity against HEK293T cells after 16 hrs by alamar blue staining; format: cell-based; conditions: Homo sapiens, HEK-293T
In short: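 HEK 293T cells were seeded at 3×10^4/well in DMEM with 10% newborn bovine serum, 2 mM L-glutamax and 1% penicillin-streptomycin, and left to adhere for 3 h at 37°C under 5% CO2. Medium with serial drug dilutions (500 to 0.24 μM in the added medium) was then given for 16 h. Resazurin followed for a further 24 h, read by fluorescence (ex 530/em 590 nm). IC50 values came from ≥3 independent experiments.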

[8] = Inhibition of Trypanosoma brucei brucei 427 P2 transporter-mediated [3H]adenosine uptake by fluid scintillation counting in presence of 100 uM inosine
Leishmania major [9] = assay: Biphasic antileishmanial activity against Leishmania major promastigotes by alamar blue fluorescent dye assay; format: functional, organism-based
[10] = Inhibition of [3H]hypoxanthine uptake at Trypanosoma brucei brucei 427 H2 transporter expressed in human erythrocytes by fluid scintillation counting; format: cell-based

SMILES	IC50 (Plasmodium falciparum) [µM]	IC50 [1] [µM]	IC50 (Leishmania donovani) [µM]	IC50 (Trypanosoma cruzi) [µM]	IC50 [7] [µM]	also measured
OC[C@H]1O[C@@H](n2cnc3c(NCc4cccc5ccccc45)nc(NCCC(c4ccccc4)c4ccccc4)nc32)[C@H](O)[C@@H]1O	1.76	24.1	–	–	–	–
OC[C@H]1O[C@@H](n2cnc3c(NC4CC4)nc(NC4CC4)nc32)[C@H](O)[C@@H]1O	> 10	172	–	–	–	–
OC[C@H]1O[C@@H](n2cnc3c(N4CCCCC4)nc(NC4CCCC4)nc32)[C@H](O)[C@@H]1O	> 10	11.2	–	–	–	–
OC[C@H]1O[C@@H](n2cnc3c(NCCC(c4ccccc4)c4ccccc4)nc(NCCc4cnc[nH]4)nc32)[C@H](O)[C@@H]1O	8.17	71.5	< 30	< 30	–	–
OC[C@H]1O[C@@H](n2cnc3c(NC4CCCC4)nc(NC4CCCC4)nc32)[C@H](O)[C@@H]1O	> 10	0.4	–	–	> 500	IC50 (Leishmania mexicana): 9.01 µM; EC50 [2]: 15.7 µM; inhibition [3]: inactive; EC50 [4]: 0.166 µM; EC50 (Leishmania major [5]): 0.01 µM; EC50 (Leishmania major [6]): 9.07 µM; IC50 (L6): 97.3 µM; Ki [8]: 20 µM
N=C(N)c1ccc(OCCCCCOc2ccc(C(=N)N)cc2)cc1 [PENTAMIDINE]	–	–	–	–	–	IC50 (Leishmania major [9]): 3.52 µM
OC[C@H]1O[C@@H](n2cnc3c(NC4CCCC4)nc(NCCc4cnc[nH]4)nc32)[C@H](O)[C@@H]1O	> 10	37.8	< 30	< 30	–	–
c1nc2nc(NC3CCCC3)nc(NC3CCCC3)c2[nH]1	–	–	–	–	–	IC50 (Leishmania mexicana): 15.2 µM; EC50 [2]: 23.4 µM; Ki [10]: 33.4 µM; EC50 [4]: 0.026 µM; EC50 (Leishmania major [5]): 0.015 µM; EC50 (Leishmania major [6]): 15.1 µM
OC[C@H]1O[C@@H](n2cnc3c(NC4CC4)nc(NC4CCCC4)nc32)[C@H](O)[C@@H]1O	> 10	1.84	–	–	> 500	–
OC[C@H]1O[C@@H](n2cnc3c(NC4CCCC4)nc(NCCC4CNc5ccccc54)nc32)[C@H](O)[C@@H]1O (some centres not stated)	> 10	20.8	< 30	< 30	–	IC50 (L6): 48.4 µM
OC[C@H]1O[C@@H](n2cnc3c(NCc4cccc(I)c4)nc(NCCOCc4ccccc4)nc32)[C@H](O)[C@@H]1O	> 10	27	< 30	< 30	–	–
OC[C@H]1O[C@@H](n2cnc3c(NCCC(c4ccccc4)c4ccccc4)nc(NCc4cccc5ccccc45)nc32)[C@H](O)[C@@H]1O	1.56	17.3	–	–	–	–
OC[C@H]1O[C@@H](n2cnc3c(NC4CCCCCC4)nc(NC4CCCC4)nc32)[C@H](O)[C@@H]1O	8.95	0.71	–	–	> 500	–
OC[C@H]1O[C@@H](n2cnc3c(NC4CCCCC4)nc(NC4CCCC4)nc32)[C@H](O)[C@@H]1O	> 10	0.71	–	–	> 500	–
Nc1ncnc2c1ncn2[C@H]1C[C@H](O)[C@@H](CO)O1 [DEOXYADENOSINE]	–	–	–	–	–	inhibition [3]: inactive; Ki [8]: 0.23 µM
COc1nc(NCCC(c2ccccc2)c2ccccc2)c2ncn([C@@H]3O[C@H](CO)[C@@H](O)[C@H]3O)c2n1	> 10	36	< 30	< 30	–	–
OC[C@H]1O[C@@H](n2cnc3c(Nc4ccccc4)nc(NCCC4CNc5ccccc54)nc32)[C@H](O)[C@@H]1O (some centres not stated)	5.55	18.8	< 30	< 30	–	IC50 (L6): 13.2 µM
OC[C@H]1O[C@@H](n2cnc3c(NCCC(c4ccccc4)c4ccccc4)nc(NC4CCCC4)nc32)[C@H](O)[C@@H]1O	3.28	8	< 30	< 30	–	–
COc1nc(NC2CCCC2)c2ncn([C@@H]3O[C@H](CO)[C@@H](O)[C@H]3O)c2n1	> 10	32.9	< 30	< 30	–	IC50 (L6): 51.6 µM
COc1nc(NCc2cccc(I)c2)c2ncn([C@@H]3O[C@H](CO)[C@@H](O)[C@H]3O)c2n1	> 10	26.7	< 30	< 30	–	–
OC[C@H]1O[C@@H](n2cnc3c(NC4CCCC4)nc(NC4CCCCCC4)nc32)[C@H](O)[C@@H]1O	6.79	3.06	–	–	167	–
OC[C@H]1O[C@@H](n2cnc3c(NC4CCCC4)nc(NC4CC4)nc32)[C@H](O)[C@@H]1O	> 10	1.43	–	–	> 500	–
CCCCNc1nc(NC2CCCC2)nc2c1ncn2[C@@H]1O[C@H](CO)[C@@H](O)[C@H]1O	> 10	0.64	–	–	> 500	inhibition [3]: inactive; Ki [8]: 9 µM

— ChEMBL document CHEMBL1137633, “2,N6-disubstituted adenosine analogs with antitrypanosomal and antimalarial activities” (Antimicrob Agents Chemother, 2007)
